Series [1] has as its system Staphylococcus epidermidis. Briefly: Antimicrobial activity against Staphylococcus epidermidis ATCC 12228 after 24 hrs by broth dilution method. Type of series: functional. Conditions: ATCC 12228, 24 h. The method in brief: (§1)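 Strains stored at −70 °C, grown at 30 °C on blood agar, suspended in physiological saline to OD595 0.1, diluted 10× in saline. 2 µL inoculum added to 100 µL nutrient broth with yeast extract. Peptides dissolved in ethanol (4 g/L), diluted in water (1 g/L), then two-fold in broth (64 to 1 mg/L). Incubated at 30 °C; MIC read as lowest concentration inhibiting growth at 24 h.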

Series [2] is described as follows: Toxicity in human erythrocytes assessed as hemolytic activity after 4 hrs. To be noted: erythrocyte. The format is cell-based. The method in brief: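 Heparinized fresh blood spun at 1000 g, 10 °C; erythrocytes washed three times in 0.85% saline and diluted to 1/25 packed volume. Peptide stocks 1.5 mM in 30% DMSO/saline, serially two-fold diluted in saline. Cells added, then incubated 4 h at 37 °C and centrifuged. Supernatant A405 read against 1% Triton X-100 as full lysis; single experiment run in triplicate.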

The test system of series [3] is Staphylococcus aureus. Put plainly: Antimicrobial activity against Staphylococcus aureus ATCC 29213 after 24 hrs by broth dilution method. Conditions: ATCC 29213, 24 h. The format is functional. The method in brief:
as §1

Series [4] deals with Enterococcus faecalis. Briefly: Antimicrobial activity against Enterococcus faecalis ATCC 29212 after 24 hrs by broth dilution method. The format is functional. Conditions: ATCC 29212, 24 h. The method, boiled down:
as §1

Series [5] relates to Bacillus cereus. Briefly: Antimicrobial activity against Bacillus cereus ATCC 11778 after 24 hrs by broth dilution method. The format is functional. Conditions: ATCC 11778, 24 h. The method, boiled down: as §1
Series [6] concerns Pseudomonas aeruginosa. Put plainly: Antimicrobial activity against Pseudomonas aeruginosa ATCC 27853 after 24 hrs by broth dilution method. Type of series: functional. To be noted: ATCC 27853, 24 h. The method, boiled down: as §1
The test system of series [7] is Escherichia coli. Put plainly: Antimicrobial activity against Escherichia coli ATCC 25922 after 24 hrs by broth dilution method. Type of series: functional. To be noted: ATCC 25922, 24 h. The method in brief:
as §1

In series [8] the test system is Klebsiella pneumoniae. Put plainly: Antimicrobial activity against Klebsiella pneumoniae 1190901525 after 24 hrs by broth dilution method. The format is functional. To be noted: Klebsiella pneumoniae, 1190901525, 24 h. The method in brief:
as §1

For series [9], the system named is Enterobacter cloacae. Put plainly: Antimicrobial activity against Enterobacter cloacae 1190900252 after 24 hrs by broth dilution method. Type of series: functional. To be noted: Enterobacter cloacae, 1190900252, 24 h. The method in brief:
as §1

Series [10] deals with Proteus mirabilis. Briefly: Antimicrobial activity against Proteus mirabilis 1190901236 after 24 hrs by broth dilution method. To be noted: Proteus mirabilis, 1190901236, 24 h. Type of series: functional. The method in brief: as §1

≈ marks a conversion by molar mass, not a printed value.

As to `CC(C)C[C@@H]1NC(=O)[C@H](CCCN)NC(=O)[C@H](C(C)C)NC(=O)[C@@H]2CCCN2C(=O)[C@@H](Cc2ccccc2)NC(=O)[C@H](CC(C)C)NC(=O)[C@H](CCCN)NC(=O)[C@H](C(C)C)NC(=O)[C@H](CCCN)NC(=O)[C@H](CC(C)C)NC(=O)[C@@H]2O[C@H](CNC(=O)[C@H](C(C)C)NC(=O)[C@H](CCCN)NC1=O)[C@@H](OCc1ccccc1)[C@@H]2OCc1ccccc1`, the MIC is 4 µg/mL (≈ 2.38 µM) in series [1]; 4 µg/mL (≈ 2.38 µM) in [3]; 8 µg/mL (≈ 4.77 µM) in series [4]; 2 µg/mL (≈ 1.19 µM) in [5]; 16 µg/mL (≈ 9.54 µM) in series [6]; 16 µg/mL (≈ 9.54 µM) in [7]. In addition, the MIC in series [8] was 32 µg/mL (≈ 19.1 µM); in series [9], 32 µg/mL (≈ 19.1 µM); in [10], more than 64 µg/mL. Moreover, the HD100 in [2] came to 15.6 µM.

The values are drawn from ChEMBL document CHEMBL1811906, “Synthesis and evaluation of strand and turn modified ring-extended gramicidin S derivatives” (Bioorg Med Chem, 2011).
